Legend:
[1] = target: Bromodomain-containing protein 2 (Homo sapiens) (UniProt P25440); assay: Binding affinity to BRD2 bromodomain 1 (unknown origin) at 20 uM by Alpha screen assay relative to control
[2] = Half life in Sprague-Dawley rat at 10 mg/kg, po measured for 0.083 to 24 hrs by LC-MS/MS analysis; assay type: ADME, organism-based; settings: in vivo
A549 [3] = assay: Induction of apoptosis in human A549 cells assessed as viable cells at 1.0 uM incubated for 48 hrs by annexin V-FITC/PI double staining based flow cytometric analysis (reference value: 98.2%); assay type: functional; settings: A549, 48 h, read-out: Activity
[4] = Oral bioavailability in Sprague-Dawley rat at 10 mg/kg measured for 0.083 to 24 hrs by LC-MS/MS analysis; assay type: ADME, organism-based; settings: in vivo
[5] = target: T1, Bromodomain-containing protein 4 (Homo sapiens, UniProt O60885); assay: Binding affinity to recombinant human His-tagged BRD4 bromodomain 2 expressed in […] insect cells using biotinylated H4(1 to 21)K5/8/12/16Ac peptide as substrate at 20 uM preincubated for 30 mins followed by substrate addition and measured after 30 mins by Alpha screen assay relative to control
A549 [6] = assay: Induction of apoptosis in human A549 cells assessed as early apoptotic cells at 0.3 uM incubated for 48 hrs by annexin V-FITC/PI double staining based flow cytometric analysis (reference value: 1.76%); assay type: functional
[7] = Tmax in Sprague-Dawley rat at 2.5 mg/kg, iv measured for 0.083 to 24 hrs by LC-MS/MS analysis; assay type: ADME, organism-based; settings: in vivo
[8] = Half life in Sprague-Dawley rat at 2.5 mg/kg, iv measured for 0.083 to 24 hrs by LC-MS/MS analysis; assay type: ADME, organism-based; settings: in vivo
A549 [9] = assay: Induction of apoptosis in human A549 cells assessed as viable cells at 5.0 uM incubated for 48 hrs by annexin V-FITC/PI double staining based flow cytometric analysis (reference value: 98.2%); assay type: functional; settings: A549, 48 h, read-out: Activity
A549 [10] = assay: Induction of apoptosis in human A549 cells assessed as late apoptotic cells at 1.0 uM incubated for 48 hrs by annexin V-FITC/PI double staining based flow cytometric analysis (reference value: 0.039%); assay type: functional
Peregrin (Homo sapiens) = target: T2, Peregrin (Homo sapiens) (UniProt P55201); assay: Binding affinity to BRPF1B (unknown origin) at 20 uM by Alpha screen assay relative to control
T2 sequence (whole entry): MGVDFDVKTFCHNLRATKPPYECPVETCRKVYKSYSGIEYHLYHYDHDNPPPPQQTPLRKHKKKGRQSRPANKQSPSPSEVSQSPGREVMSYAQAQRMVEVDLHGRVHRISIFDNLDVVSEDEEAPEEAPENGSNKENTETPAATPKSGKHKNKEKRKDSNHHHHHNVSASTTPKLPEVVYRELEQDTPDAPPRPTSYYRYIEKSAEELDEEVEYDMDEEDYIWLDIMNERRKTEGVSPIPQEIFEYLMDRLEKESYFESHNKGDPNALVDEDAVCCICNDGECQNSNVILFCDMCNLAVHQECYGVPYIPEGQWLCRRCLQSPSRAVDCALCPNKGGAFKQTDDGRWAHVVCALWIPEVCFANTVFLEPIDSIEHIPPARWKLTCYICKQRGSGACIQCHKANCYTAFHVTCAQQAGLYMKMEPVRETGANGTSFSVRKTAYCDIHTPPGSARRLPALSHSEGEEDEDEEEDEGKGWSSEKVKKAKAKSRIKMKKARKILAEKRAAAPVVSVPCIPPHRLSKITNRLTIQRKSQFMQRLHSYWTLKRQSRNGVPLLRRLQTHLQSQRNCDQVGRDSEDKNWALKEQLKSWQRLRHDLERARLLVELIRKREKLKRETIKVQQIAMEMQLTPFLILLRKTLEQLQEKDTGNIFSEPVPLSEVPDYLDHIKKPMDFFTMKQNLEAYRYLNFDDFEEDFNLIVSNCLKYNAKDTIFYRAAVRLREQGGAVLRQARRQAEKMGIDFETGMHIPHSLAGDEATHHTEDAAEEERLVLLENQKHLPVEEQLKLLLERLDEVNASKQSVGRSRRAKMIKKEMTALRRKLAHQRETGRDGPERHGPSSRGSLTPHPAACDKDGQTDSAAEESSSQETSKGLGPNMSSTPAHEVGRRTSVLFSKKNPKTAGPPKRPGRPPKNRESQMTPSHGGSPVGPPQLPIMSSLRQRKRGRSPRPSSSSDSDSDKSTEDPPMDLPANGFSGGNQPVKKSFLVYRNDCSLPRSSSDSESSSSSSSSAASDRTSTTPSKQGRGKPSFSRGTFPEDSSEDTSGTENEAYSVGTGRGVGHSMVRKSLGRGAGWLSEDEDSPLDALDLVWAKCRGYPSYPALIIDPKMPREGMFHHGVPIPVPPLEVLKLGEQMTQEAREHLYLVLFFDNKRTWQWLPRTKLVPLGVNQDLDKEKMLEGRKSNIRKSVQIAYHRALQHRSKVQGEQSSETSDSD

[11] = Tmax in Sprague-Dawley rat at 10 mg/kg, po measured for 0.083 to 24 hrs by LC-MS/MS analysis; assay type: ADME, organism-based; settings: in vivo
A549 [12] = assay: Induction of cell cycle arrest in human A549 cells assessed as accumulation at […] phase at 1.0 uM incubated for 48 hrs by BrdU/PI staining based flow cytometric analysis; assay type: functional
In short: (§1)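 Subconfluent A549 cells exposed 48 h to 0.3–5.0 μM with DMSO vehicle control. Pulse-labelled with 10 μM BrdU for 30 min at 37 °C before harvest. Fixed in 70% ethanol, denatured in 2 M HCl, neutralised, then stained with fluorescein anti-BrdU antibody and propidium iodide. Analysed by flow cytometry with 488 nm excitation.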

A549 [13] = assay: Induction of apoptosis in human A549 cells assessed as viable cells at 0.3 uM incubated for 48 hrs by annexin V-FITC/PI double staining based flow cytometric analysis (reference value: 98.2%); assay type: functional; settings: A549, 48 h, read-out: Activity
A549 [14] = assay: Induction of cell cycle arrest in human A549 cells assessed as accumulation at […] phase at 0.3 uM incubated for 48 hrs by BrdU/PI staining based flow cytometric analysis; assay type: functional; in short: as §1
A549 [15] = assay: Induction of apoptosis in human A549 cells assessed as early apoptotic cells at 5.0 uM incubated for 48 hrs by annexin V-FITC/PI double staining based flow cytometric analysis (reference value: 1.76%); assay type: functional
[16] = target: T1, Bromodomain-containing protein 4; assay: Inhibition of recombinant human His-tagged BRD4 bromodomain 1/2 (2 to 1362 residues) expressed in […] insect cells using biotinylated H4(1 to 21)K5/8/12/16Ac peptide as substrate preincubated for 30 mins followed by substrate addition and measured after 30 mins by Alpha screen assay
[17] = AUC (0 to t) in Sprague-Dawley rat at 2.5 mg/kg, iv measured for 0.083 to 24 hrs by LC-MS/MS/MS analysis; assay type: ADME, organism-based; set-up: time upper 24 hr, dose 2.5 mg/kg, time lower 0.083 hr, route intravenous; settings: in vivo
HepG2 = assay: Antiproliferative activity against human HepG2 cells incubated for 48 hrs by MTT assay; assay type: functional, cell-based; settings: HepG2, 48 h
In short: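 Cells kept in DMEM or RPMI 1640 with 10% FBS at 37 °C, 5% CO2. MTT added for 4 h at 37 °C, formazan dissolved in DMSO, OD read at 570 nm. Survival % taken relative to blank and control wells. Triplicate runs; IC50 from curve fit.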

Sequence of Bromodomain-containing protein 2 (Homo sapiens) (P25440 whole entry, looked up): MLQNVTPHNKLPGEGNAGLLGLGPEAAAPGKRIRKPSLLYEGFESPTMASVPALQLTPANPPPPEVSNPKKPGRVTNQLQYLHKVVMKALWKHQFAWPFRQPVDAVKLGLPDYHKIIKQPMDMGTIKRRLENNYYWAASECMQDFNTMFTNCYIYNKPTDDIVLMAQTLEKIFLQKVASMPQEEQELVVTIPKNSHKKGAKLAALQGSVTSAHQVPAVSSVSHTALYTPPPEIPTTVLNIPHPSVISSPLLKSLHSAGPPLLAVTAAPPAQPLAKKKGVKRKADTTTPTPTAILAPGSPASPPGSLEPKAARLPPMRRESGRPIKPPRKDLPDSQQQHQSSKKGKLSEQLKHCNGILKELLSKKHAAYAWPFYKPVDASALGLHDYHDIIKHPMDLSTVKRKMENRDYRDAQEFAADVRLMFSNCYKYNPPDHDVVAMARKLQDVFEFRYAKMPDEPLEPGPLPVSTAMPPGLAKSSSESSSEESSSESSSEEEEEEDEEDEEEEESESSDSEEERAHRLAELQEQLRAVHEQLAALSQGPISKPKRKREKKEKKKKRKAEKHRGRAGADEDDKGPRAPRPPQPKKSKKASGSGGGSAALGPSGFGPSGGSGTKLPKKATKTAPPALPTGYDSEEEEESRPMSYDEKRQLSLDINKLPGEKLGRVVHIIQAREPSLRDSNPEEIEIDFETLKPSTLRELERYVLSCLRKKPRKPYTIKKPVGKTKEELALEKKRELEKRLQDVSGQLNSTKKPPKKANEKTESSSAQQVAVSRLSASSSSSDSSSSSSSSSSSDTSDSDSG

COc1ccc(Cl)cc1S(=O)(=O)Nc1ccc2[nH]c(=O)c3ccccc3c2c1
Activity [1]: > 70%
half-life [2]: 3.87 h
viability at 1 µM (A549 [3]): 46.1%
bioavailability [4]: 36.6%
Activity [5]: > 70%
Activity (A549 [6]): 27.7%
Tmax [7]: 4.98 min
half-life [8]: 10.4 h
viability at 5 µM (A549 [9]): 19.7%
Activity (A549 [10]): 6.13%
Activity (Peregrin (Homo sapiens)): > 30%
Tmax [11]: 5.33 h
Activity (A549 [12]): 70.3%
viability at 0.3 µM (A549 [13]): 69.6%
Activity (A549 [14]): 60.84%
Activity (A549 [15]): 72%
IC50 [16]: 240 nM
AUC(0-t) [17]: 383 ng·h/mL
IC50 (HepG2): 4830 nM

— ChEMBL document CHEMBL4351018, “Novel phenanthridin-6(5H)-one derivatives as potent and selective BET bromodomain inhibitors: Rational design, synthesis and biological evaluation” (Eur J Med Chem, 2019)
